The campaign covered roughly 330,000 compounds. About 1,100 (0.33%) were called active.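 Rule for the calls: active = at 10 µM dose, activation of 40% or more, normalized to positive control; inactive = the rest.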 This excerpt belongs to a sample that is enriched for actives.
Test: PERK-eIF2a-CHOP pathway stimulators – cell-based, CHO-CHOP luciferase reporter, luminescence, uHTS, primary screen (AID 449763);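 note: 100% = tunicamycin at 10 µg/mL and 0% = DMSO alone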
Details: UPR activation, at 10 µM, active compounds read high, percent of tunicamycin response over DMSO baseline
Procedure, shortened: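 Assay system: CHO-CHOP cells, stable luciferase reporter of PERK-eIF2a-CHOP signalling / Buffer or medium: F12 plus 10% serum / Compound dosing: one dose, 10 µM in 0.5% DMSO / Times: 6 h compound treatment, 37 °C / Technique: luciferase luminescence / Read-out: % reporter activation, DMSO baseline versus tunicamycin full activation / Benchmarks: tunicamycin and DMSO controls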

SMILES | activation
Cc1nc2ccc(NC(=O)c3cccc(S(=O)(=O)N4CCOCC4)c3)cc2s1 | 1.06% (inactive)
COc1ccc(C2=NN(C(=O)c3ccccc3C(=O)O)C(c3ccccc3O)C2)cc1 (stereo unspecified) | 4.22% (inactive)
CN(C)c1ccc(/C=N/Nc2cc(N3CCOCC3)nc(N3CCOCC3)n2)cc1 | -1.02% (inactive)
COc1c(C)cc(C(=O)C2CCCN(S(=O)(=O)c3c(C)noc3C)C2)cc1C (stereo unspecified) | 3.35% (inactive)
Fc1ccccc1/C=C1\CCCC2=C1Nc1ncnn1C2c1ccccc1F (stereo unspecified) | 90.9% (active)
CC(=O)c1ccc(Oc2cc(C)nc(-n3nc(C)cc3C)n2)cc1 | -1.17% (inactive)
COc1ccc(C(=O)CSc2nnnn2C)c(OC)c1 | 0.876% (inactive)
O=C(CN1C(=O)c2cccnc2Oc2ccc(Cl)cc21)Nc1ccc(F)cc1 | 1.1% (inactive)
COC(=O)[C@]1(C)N[C@H](CN(C)C(=O)c2ccc(C(C)(C)C)cc2)[C@@H]2C(=O)N(C)C(=O)[C@@H]21 | 2.43% (inactive)
Cc1cccc(NC(=O)c2nc(S(=O)(=O)Cc3ccccc3)ncc2Cl)c1 | -9.27% (inactive)
Cc1cc(C(=O)CCl)c(C)n1CC1COc2ccccc2O1 (stereo unspecified) | 174% (active)
Cc1ccc(S(=O)Cc2ccc(C(=O)N3CCN(C4CCCCC4)CC3)o2)cc1 (stereo unspecified) | -0.502% (inactive)
Cc1ccc(NC(=O)c2cccs2)cc1S(=O)(=O)N(C)C | 1.35% (inactive)
CCOCCc1nn2c(=O)cc(CSCC(=O)Nc3cccc(C)c3C)nc2s1 | -1.45% (inactive)
COc1ccc(Nc2cc(C)nc(-n3nc(C)cc3C)n2)cc1 | 62.8% (active)
CCCC(=O)Nc1ccc(C(=O)N/N=C/c2ccc[nH]2)cc1 | -0.0357% (inactive)
Cc1cccnc1NC(=O)Cn1c(=O)oc2ccccc21 | -1.26% (inactive)
COc1ccccc1/C=N/N1CCN(Cc2ccccc2Cl)CC1 | -0.532% (inactive)
COc1ccc(/C=N/Nc2cc(N3CCOCC3)nc(C)n2)c(OC)c1 | 8.25% (inactive)
COc1cc(CC(=O)Nc2nc(-c3ccc(F)c(F)c3)cs2)cc(OC)c1OC | 6.97% (inactive)
Cc1ccc(CN2CCCOCCS2(=O)=O)cc1 | -0.00453% (inactive)
O=C1CC(c2cccc(Cl)c2)CC(O)=C1C=Nc1ccccc1 (stereo unspecified) | 50% (active)
CCOC(=O)c1c(NC(=O)CCl)sc(C(=O)N(CC)CC)c1C | 48.1% (active)

SMILES | activation
C1=C(N2CCOCC2)/C(=C/c2nc3ccccc3[nH]2)CC1 | -3.2% (inactive)
Cc1ccc(C(=O)Cc2nnc(C)s2)cc1 | 1.29% (inactive)
O=C(O)c1cccc(NC(=O)c2cc(-c3cccc(Cl)c3)nc3ccccc23)c1 | 2.21% (inactive)
O=C(NC1CCN(Cc2ccccc2)CC1)c1ccc(Oc2cc(Cl)cc(Cl)c2)o1 | 0.679% (inactive)
COC(=O)c1cc(CNC(=O)CC(C)c2ccccc2)ccc1OC (stereo unspecified) | 2.14% (inactive)
CC1=CC(C)(C)Nc2ccc(OC(=O)CN3C(=O)C4CCCCC4C3=O)cc21 (stereo unspecified) | 67.7% (active)
CS(=O)(=O)c1ccc(C(=O)OCC(=O)NNC(=O)COc2ccc(Cl)cc2)cc1 | -0.907% (inactive)
Cc1ccc(-c2nnc(-c3ccc(NC(=O)c4cccs4)cc3)o2)cc1 | 325% (active)
O=[N+]([O-])c1ccccc1S(=O)(=O)Nc1cccc2cccnc12 | 428% (active)
O=C(CC(NCCN1CCOCC1)C(=O)O)Nc1cccc(Cl)c1 (stereo unspecified) | -1.8% (inactive)
O=C(N/N=C/c1ccc(Cl)cc1)c1nc2ccc([N+](=O)[O-])cc2c(=O)[nH]1 | 0.124% (inactive)
O=C(c1c(F)cccc1F)N1CCN(S(=O)(=O)c2ccc3c(c2)OCCO3)CC1 | 2.02% (inactive)
COc1cc(NS(=O)(=O)c2ccc3ccccc3c2)c2ncccc2c1 | 409% (active)
COc1ccc(OC)c(NC(=O)CSc2nc(-c3ccccc3)cc(=O)[nH]2)c1 | 4.07% (inactive)
COc1cc(NC(=O)c2[nH]cnc2C(N)=O)cc(C(=O)Nc2cccc(C(F)(F)F)c2)c1 | 12.8% (inactive)
C=CCN1CN(S(=O)(=O)c2ccc(OC)cc2)c2nc3ccccc3nc21 | 0.29% (inactive)
CCn1c(/C=C/c2ccc([N+](=O)[O-])o2)nc2ccccc2c1=O | 71.3% (active)
O=S(=O)(NCC1CCCO1)c1cnc(Cl)c(Cl)c1 (stereo unspecified) | 4.71% (inactive)
CCCCC[C@H]1CN(C2CCCCC2)C(=O)[C@@H]1CC(=O)NCc1ccc(OC)cc1 | 0.258% (inactive)
O=C(N/N=C/c1ccc(O)c(O)c1)C1c2ccccc2Oc2ccccc21 | 3.18% (inactive)
CC(=O)NNC1=Nc2ccccc2N(C)C(C)C1 (stereo unspecified) | 1.41% (inactive)
CC(=O)Nc1ccc(S(=O)(=O)N2CCC(NC(=O)c3ccccc3)CC2)cc1 | 1.32% (inactive)
CC(=O)Nc1ccc(NC(=O)C(C)OC(=O)c2ccccc2C(=O)c2ccc(Cl)c([N+](=O)[O-])c2)cc1 (stereo unspecified) | 12.1% (inactive)

SMILES | activation
CCOC(=O)c1cnc(Nc2nc3ccccc3o2)nc1CSC(=S)N1CCCCC1 | 152% (active)
CC[C@H](C)C(=O)N[C@H]1CCCN1C(=O)/C=C/c1ccccc1 | -0.778% (inactive)
CCOc1cc(N2CCOCC2)c(OCC)cc1NC(=O)C1=NN(c2cccc(C)c2)C(=O)CC1 | 1.02% (inactive)
O=S(=O)(c1ccc(SCc2ccc(Br)cc2)nc1)N1CCOCC1 | 0.334% (inactive)
O=C(Nc1ccc(N2CCN(C(=O)c3ccccc3)CC2)c(Cl)c1)c1cccnc1 | 0.424% (inactive)
COc1cc(CC(=O)N/N=C/c2ccccc2)c([N+](=O)[O-])cc1OC | 0.0789% (inactive)
CCc1nn(-c2cc(Oc3cccc4ccccc34)nc(-c3ccccc3)n2)c(N)c1C#N | 56.7% (active)
CCCc1cc(=S)n2c([nH]c3ccccc32)c1C#N | 54.1% (active)
CSc1ccc(/C=C/C(=O)NC23CC4CC(CC(C4)C2)C3)cc1 | 6.51% (inactive)
CCOc1ccccc1CN1CCN(C2CCC2)CC1CCO (stereo unspecified) | 1.34% (inactive)
CN(C)CCCn1c(SCc2ccc(Cl)cc2)nnc1-c1ccncc1 | 139% (active)
CCN(CC(=O)Nc1cccc(S(=O)(=O)N2CCCCC2)c1)Cc1ccccc1 | -0.441% (inactive)
CN(C)Cc1c(C#N)c2ccccc2n1C | -0.172% (inactive)
Cc1ccc(Oc2cnn(-c3ccccc3)c(=O)c2Br)cc1 | 2.08% (inactive)
Brc1ccc2c(c1)[C@H]1OCC[C@H]1[C@@H](c1cccs1)N2 | -1.2% (inactive)
CC(C)=CCC/C(C)=C/C(=O)O | 0.467% (inactive)
C[C@@H]1C[C@@H]2O[C@H]2/C=C\C=C\C(=O)Cc2c(Cl)c(O)cc(O)c2C(=O)O1 | 145% (active)
c1ccc(-c2ccc(OCCN3CCOCC3)cc2)cc1 | 5.5% (inactive)
COC(=O)c1c(NC(=O)CCN2CCOCC2)sc2c1CCCC2 | 0.577% (inactive)
CCCCCC(=O)NC(=S)NNC(=O)c1ccc([N+](=O)[O-])cc1 | -1.39% (inactive)
CC(=O)Nc1ccc(S(=O)(=O)Nc2ccc(N3CCCCC3)cc2)cc1 | 4.38% (inactive)
Cc1c(NC(=O)CSc2nnnn2-c2ccc(C(=O)O)cc2)c(=O)n(-c2ccccc2)n1C | -0.108% (inactive)
Oc1ccc(/C=N/Nc2ccc(C(F)(F)F)cn2)cc1O | 67.4% (active)

SMILES | activation
CCOc1cc(NS(=O)(=O)c2ccc(OC)cc2)c(OCC)cc1NC(C)=O | 1.17% (inactive)
CSc1ncc(Sc2ccccc2)c(C(=O)O)n1 | -0.159% (inactive)
CC(C)CNS(=O)(=O)c1ccc(CCC(=O)NCc2ccc(Cl)cc2)cc1 | 0.956% (inactive)
Cc1ccc(Nc2nc(N)nc(CSc3nnc(C)s3)n2)cc1 | 4.12% (inactive)
CC(=O)c1sc(N/N=C\c2ccc(C)cc2)nc1C | 5.8% (inactive)
CC(C)(C)n1nc(Cc2cccc3ccccc23)c(C#N)c1N | 0.111% (inactive)
COc1ccc(CN2CN(C(C)C)CSC2=S)cc1 | 0.456% (inactive)
Fc1ccc2nc(-c3ccccc3)nc(SCc3nnc(-c4ccccc4)o3)c2c1 | 0.865% (inactive)
CCN(c1ccc(NC(=O)COC(=O)CCc2nc3ccccc3n2-c2ccccc2)cc1)C(C)C | -1.22% (inactive)
COc1ccccc1N=Cc1c(O)c2ccccc2oc1=O | 130% (active)
Oc1c(CN2CCCC2)cc(COCc2ccccc2)c2cccnc12 | 37.6% (inactive)
CNC(=O)c1sc(NCc2ccccc2OC)nc1C | -3.17% (inactive)
Cc1[nH]n(-c2ccccc2)c(=O)c1CCOC(=O)c1ccc(C(F)(F)F)cc1 | -0.83% (inactive)
COc1ccc(N2CC(NS(=O)(=O)c3ccc4ccccc4c3)CC2=O)cc1 (stereo unspecified) | -0.659% (inactive)
C(=N/Nc1cc(N2CCOCC2)nc(N2CCOCC2)n1)/c1ccccc1 | 4.25% (inactive)
COc1ccc(OC)c(S(=O)(=O)n2c([N+](=O)[O-])cnc2C)c1 | -0.979% (inactive)
COc1ccccc1OCCCCCCN1CCN(C)CC1 | -0.245% (inactive)
O=C(Nc1ccc(S(=O)(=O)N2CCOCC2)cc1)c1ccc2ncsc2c1 | 2.81% (inactive)
Cc1ccc(CN2CCN(c3ncccn3)CC2)c(C)c1 | 0.144% (inactive)
Cn1c(-c2ccc(C(F)(F)F)cc2)cc2onc(-c3ccccc3)c2c1=O | 5.2% (inactive)
Cc1cc2nc3n(c2cc1C)CC1CC(C(=O)NCCC(C)C)N(C)C31 (stereo unspecified) | -0.707% (inactive)
Cc1ccc(OCC(=O)Nc2ccc(NC(=O)c3cccs3)cc2)c(C)c1 | 0.176% (inactive)
